Results of several laboratories.
Each line is one published result; the experiments were not run side by side.
Target: Dual specificity mitogen-activated protein kinase kinase 7 (MAP2K7, Homo sapiens, UniProt O14733)
One construct used (O14733 1-419): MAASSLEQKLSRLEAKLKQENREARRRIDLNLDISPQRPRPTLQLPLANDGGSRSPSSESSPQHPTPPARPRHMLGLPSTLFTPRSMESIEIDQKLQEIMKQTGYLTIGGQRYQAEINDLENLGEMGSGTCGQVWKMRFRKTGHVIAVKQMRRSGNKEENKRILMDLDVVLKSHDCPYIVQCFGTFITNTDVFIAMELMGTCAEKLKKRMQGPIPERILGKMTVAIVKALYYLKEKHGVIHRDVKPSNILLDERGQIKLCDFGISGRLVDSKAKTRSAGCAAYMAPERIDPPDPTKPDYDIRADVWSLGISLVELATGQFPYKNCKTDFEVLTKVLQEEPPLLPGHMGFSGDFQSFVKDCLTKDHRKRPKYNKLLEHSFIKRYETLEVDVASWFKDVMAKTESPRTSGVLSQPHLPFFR

Cc1sc(C(=O)NC2COC2)cc1-n1cc(NC(=O)Nc2c(F)cccc2Cl)cn1  remaining activity (enzyme activity, inhibitor; 10 µM): 120%
N[C@@H]1CCN(c2nccc(-c3cnn4ncccc34)n2)C1  remaining binding (binding; 1 µM): 100%
O=C(Nc1cnn(-c2csc(C(=O)NC3COC3)c2)c1)Nc1c(F)cccc1Cl  remaining activity (enzyme activity, inhibitor; 5 µM): 135%
Nc1ncnc2occ(-c3ccc(NC(=O)Nc4cc(C(F)(F)F)ccc4F)cc3)c12  remaining signal (cell-free assay, inhibitor; 20 µM): 2.9%
CCN(CC)CCNC(=O)c1c(C)[nH]c(/C=C2\C(=O)Nc3ccc(F)cc32)c1C  inhibition (enzyme activity, inhibitor; 10 µM): 31%
CC(C)(C)c1nc(-c2cccc(NS(=O)(=O)c3c(F)cccc3F)c2F)c(-c2ccnc(N)n2)s1  remaining activity (enzyme activity, inhibitor, radiometric; 1 µM): 78%
Cc1cc(NC(=O)c2cccc(S(F)(F)(F)(F)F)c2)cc(-n2ccn3nc(-c4cccnc4)cc23)c1  remaining binding (cell-free assay, competition with immobilised ligand; 1 µM): 89.7%
CC(C)(C)c1nc2c(s1)c1nc(N)ncc1c1ccc(NS(=O)(=O)c3c(F)cccc3F)c(F)c12  remaining activity (enzyme activity, inhibitor, radiometric; 1 µM): 83%
CNC(=O)c1cc(Oc2ccc(NC(=O)Nc3ccc(Cl)c(C(F)(F)F)c3)cc2)ccn1  inhibition (enzyme activity, inhibitor; 10 µM): 40%
Cc1ccc(C(=O)Nc2ccc(CN3CCN(C)CC3)c(C(F)(F)F)c2)cc1C#Cc1cnc2cccnn12  remaining activity (enzyme activity, inhibitor; 23.5 nM): 75%
F[C@@H]1CCN(c2nccc(-c3cnn4ncccc34)n2)C1  remaining binding (binding; 1 µM): 100%
C[C@H](NC(=O)c1cnc2n1[C@](C)(Cc1ccc(C#N)cc1)C(=O)N2c1cc(Cl)c(F)c(Cl)c1)C(=O)NC1(c2ccccn2)CC1  remaining binding (cell-free assay, competition with immobilised ligand; 1 µM): 100%
